# ChEMBL document CHEMBL1125351, “Isobenzofurans as conformationally constrained miconazole analogues with improved antifungal potency” (1992)
# Values joined by “and” are separate entries in the source; they are usually repeats but may differ in a detail not shown here. Equal entries are not always repeated.
# Assays:
# [1] = tested on: Trichophyton rubrum; assay: Minimum inhibitory concentration against Trichophyton rubrum at a pH of 5.7 using SDB medium; format: functional
# Summary of the method: (§1)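 Dermatophyte isolates tested by serial broth dilution in SDB, pH 5.7. Compound stocks in DMSO or ethanol, incubated at 27 °C, and growth read visually at 72 h. MIC is the lowest concentration with no visible growth. The summary value is the geometric mean of the MICs across the organisms.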
# [2] = tested on: Microsporum canis; assay: Minimum inhibitory concentration against Microsporum canis at a pH of 5.7 using SDB medium; format: functional; summary of the method: as §1
# [3] = tested on: Candida; assay: Compound is evaluated for geometric mean of MIC values of Candida species; format: functional; set-up: unit not given beside the values
# [4] = tested on: Candida albicans; assay: Minimum inhibitory concentration against Candida albicans at a pH of 5.7 using SDB medium; format: functional
# Summary of the method: (§2)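 Broth dilution in Sabouraud dextrose broth, pH 5.7. Compounds dissolved in DMSO or ethanol, serially diluted in medium, inoculated and incubated at 27 °C. Wells read visually at 48 h. MIC is the lowest concentration giving complete growth inhibition.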
# [5] = tested on: Candida tropicalis; assay: Minimum inhibitory concentration against Candida tropicalis using eagles minimum essential medium (EMEM); format: functional
# Summary of the method: (§3)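 Candida MICs in Eagle's minimum essential medium, pH 7.0. Compounds in DMSO or ethanol were serially diluted in medium, inoculated and incubated at 37 °C under CO₂. […] The summary value is the geometric mean of the MICs across strains.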
# [6] = tested on: Candida albicans; assay: Minimum inhibitory concentration against Candida stellatoidea using eagles minimum essential medium (EMEM); format: functional; summary of the method: as §3
# [7] = tested on: Trichophyton benhamiae; assay: Minimum inhibitory concentration against Trichophyton mentagrophytes at a pH of 5.7 using SDB medium; format: functional, Arthroderma benhamiae; summary of the method: as §1
# [8] = Geometric mean for the above three species of Candida, tested in EMEM medium; format: functional; summary of the method: as §3
# [9] = tested on: Candida albicans; assay: Minimum inhibitory concentration against Candida stellatoidea at a pH of 5.7 using SDB medium; format: functional; summary of the method: as §2
# [10] = tested on: Nannizzia gypsea; assay: Minimum inhibitory concentration against Microsporum gypseum at a pH of 5.7 using SDB medium; format: functional; summary of the method: as §1
# [11] = tested on: Epidermophyton floccosum; assay: Minimum inhibitory concentration against Epidermophyton floccosum at a pH of 5.7 using SDB medium; format: functional; summary of the method: as §1
# [12] = tested on: Candida tropicalis; assay: Minimum inhibitory concentration against Candida tropicalis at a pH of 5.7 using SDB medium; format: functional; summary of the method: as §2
# [13] = tested on: Candida albicans; assay: Minimum inhibitory concentration against Candida albicans using eagles minimum essential medium (EMEM); format: functional; summary of the method: as §3
# [14] = tested on: Candida parapsilosis; assay: Minimum inhibitory concentration against Candida parapsilosis at a pH of 5.7 using SDB medium; format: functional; conditions: Lodderomyces parapsilosis; summary of the method: as §2
# [15] = tested on: Arthrodermataceae; assay: (§4) Compound is evaluated for geometric mean of MIC values of dermatophytes; format: functional; set-up: unit not given beside the values; summary of the method: as §1
# [16] = tested on: Cricetinae gen. sp.; assay: Inhibition of Vaginal Candida (C-60 strain) infection in Hamsters, estimated as Percent Area under curve at 0.05 % concentration after 4 days of administration; format: functional, Cricetulus griseus
# Summary of the method: (§5)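 Hamster vaginal C. albicans infection (strains C43 or C60; 10 animals per compound). From day 5 post-infection, a cotton pellet holding 0.15 mL of 0.05% or 0.01% (w/w) compound in EtOH–PEG 400–glycerol (10:45:45) was inserted once daily for 4 or 8 days. Vaginal swabs were filtered and the filters cultured on SDA at 37 °C for 48 h. Read-out was the area under the % negative cultures versus time curve.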
# [17] = tested on: Cricetinae gen. sp.; assay: Inhibition of Vaginal Candida (C-60 strain) infection in Hamsters, estimated as Percent Area under curve at 0.01 % concentration after 4 days of administration; format: functional, Cricetulus griseus; summary of the method: as §5
# [18] = tested on: Arthrodermataceae; assay: as §4; format: functional; summary of the method: as §1
# [19] = tested on: Cricetinae gen. sp.; assay: Inhibition of Vaginal Candida (C-43 strain) infection in Hamsters, estimated as Percent Area under curve at 0.05 % concentration after 8 days of administration; format: functional, Cricetulus griseus; summary of the method: as §5
# [20] = tested on: Cricetinae gen. sp.; assay: Inhibition of Vaginal Candida (C-60 strain) infection in Hamsters, estimated as Percent Area under curve at 0.05 % concentration after 8 days of administration; format: functional, Cricetulus griseus; summary of the method: as §5
# [21] = tested on: Cavia porcellus; assay: In vivo inhibition of topical Trichophyton infection in Guinea Pig after drug administration; format: functional
# Summary of the method: (§6)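 Guinea pigs (5 per compound) infected with T. mentagrophytes D24 by swabbing a homogenate onto shaven, abraded skin. From day 4 post-infection, 0.25% (w/v) compound in EtOH–PEG 400–glycerol (10:45:45) was rubbed in topically twice daily for 10 days. Hair samples were cultured on SDA at 27 °C for up to 16 days. Read-outs were the % negative cultures and the day each animal became culture-negative.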
# [22] = tested on: Cavia porcellus; assay: In vivo inhibition of topical Trichophyton infection in Guinea Pig during drug administration; format: functional; summary of the method: as §6
# [23] = organism: Cavia porcellus; assay: Lession score which is determined as number of animals minus days to become negative; format: functional; summary of the method: as §6
SMILES,MIC [1] [µg/mL],MIC [2] [µg/mL],Geometric mean [3],MIC [4] [µg/mL],MIC [5] [µg/mL],MIC [6] [µg/mL],MIC [7] [µg/mL],Geometric mean [8],MIC [9] [µg/mL],MIC [10] [µg/mL],MIC [11] [µg/mL],MIC [12] [µg/mL],MIC [13] [µg/mL],MIC [14] [µg/mL],Geometric mean [15],other results
c1ccc(-c2ccc(C3(Cn4ccnc4)OCc4ccccc43)cc2)cc1 (stereo unspecified),< 0.031,1,7.2,32,0.063,0.125,< 0.031,0.16,16,8,< 0.031,32,0.25,< 0.031,–,–
Clc1ccc(C2(Cn3ccnc3)OCCc3ccccc32)cc1 (stereo unspecified),0.25,1,51,64,< 0.031,< 0.031,0.125,< 0.02,64,1,< 0.031,64,< 0.031,2,<0.22,–
Clc1ccc(C2(Cn3ccnc3)OCc3ccc(Cl)cc32)c(Cl)c1 (stereo unspecified),8,0.5,<15,64,1,< 0.031,0.5,< 0.031,64,–,–,8,< 0.031,< 0.031,1.3,Inhibition [16]: 64%; Inhibition [17]: 26%
c1ccc(C2(Cn3ccnc3)SCc3ccccc32)cc1 (stereo unspecified),2,4,53,64,0.125,0.25,2,0.19,64,16,0.063,64,0.25,16,–,Geometric mean [18]: 1.7
Clc1ccc(C2(Cn3ccnc3)OCc3ccccc32)cc1 (stereo unspecified),2,2,7.2,16,0.125,< 0.031,2,< 0.03,32,4,< 0.031,16,< 0.031,0.25,<0.86,Inhibition [19]: 89%; Inhibition [20]: 88%; Culture negative [21]: 87%; Culture negative [22]: 90%; Inhibition [16]: 88%; Inhibition [17]: 30%; Lesion score [23]: 3 and >2
Clc1ccc(C2(Cn3cncn3)OCc3ccccc32)cc1 (stereo unspecified),1,1,16,64,< 0.031,< 0.031,1,< 0.02,32,4,< 0.031,64,< 0.031,1,<0.57,–
Clc1ccc(CC2(Cn3ccnc3)OCc3ccccc32)cc1 (stereo unspecified),8,4,>78,> 64,0.25,0.25,8,0.25,> 64,32,0.25,> 64,0.25,4,4.6,–
